According to ChEMBL document CHEMBL4038329, “Side-Chain Modified Ergosterol and Stigmasterol Derivatives as Liver X Receptor Agonists” (J Med Chem, 2017):
Active and inactive are the calls of the source. The rule behind the calls is not given here.

Key:
[1] = Agonist activity at LXR in human HepG2 cells assessed as upregulation of SREBP1c mRNA levels at 10 uM after 6 hrs by qPCR analysis; assay type: cell-based
In short: (§1)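 HepG2 cells treated with ligand (10 μM). Total RNA was extracted with TRIZOL; 2 µg was reverse-transcribed (1 h, 42 °C). SREBP1c, FASN and SCD1 transcripts were measured by qPCR. Mean ± SD of three biological samples; ANOVA with Dunnett's test.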

[2] = Agonist activity at LXR in human U937 cells assessed as upregulation of SCD1 mRNA levels at 10 uM after 6 hrs by qPCR analysis relative to control; assay type: cell-based; settings: for Activity: human, 6 h, 10 µM; for fold induction at 10 µM: Homo sapiens, U-937, 6 h, read-out: FC
In short: (§2)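 U937 cells, 3x10⁶ in 10 ml RPMI with 10% FBS, differentiated with PMA 10 ng/ml for 72 h at 37 °C, then treated with ligand (10 μM) for 6 h. Total RNA was isolated with TRIZOL; 2 µg was reverse-transcribed for 1 h at 42 °C. Transcripts were measured by qPCR. Mean ± SD of three biological samples; ANOVA with Dunnett's test.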

[3] = target: T1, Oxysterols receptor LXR-alpha (Homo sapiens) (UniProt Q13133); assay: Activation of GAL4 fused human LXR alpha expressed in HEK293 cells after 24 hrs by luciferase reporter gene assay relative to 22R-HC; assay type: cell-based
T1 sequence (whole entry): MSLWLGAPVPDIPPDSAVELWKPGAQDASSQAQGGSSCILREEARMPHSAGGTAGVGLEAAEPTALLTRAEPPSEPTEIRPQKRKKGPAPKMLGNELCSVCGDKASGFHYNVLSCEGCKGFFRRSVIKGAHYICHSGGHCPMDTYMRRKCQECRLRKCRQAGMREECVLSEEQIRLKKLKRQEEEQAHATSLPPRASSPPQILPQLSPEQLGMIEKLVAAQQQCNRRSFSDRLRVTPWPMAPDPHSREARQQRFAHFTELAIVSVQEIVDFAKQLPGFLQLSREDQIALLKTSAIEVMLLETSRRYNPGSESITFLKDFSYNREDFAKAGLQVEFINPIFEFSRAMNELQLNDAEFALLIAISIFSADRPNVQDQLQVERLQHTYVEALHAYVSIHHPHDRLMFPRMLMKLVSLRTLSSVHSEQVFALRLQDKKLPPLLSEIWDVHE
In short: (§3)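 HEK293 cells carrying the Gal4-LXR-α or Gal4-LXR-β chimera plus the pMH100X4-TK-luc and Renilla reporters. Treatment started 6 h post-transfection and ran 24 h. Dual luciferase read-out. Efficacy is given as % of the response to 8 μM 22R-HC, ± SD, from three to five independent experiments.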

HEK293 = assay: Activation of GAL4 fused human RXR expressed in HEK293 cells at 10 uM after 24 hrs by luciferase reporter gene assay
[4] = Agonist activity at LXR in human U937 cells assessed as upregulation of FASN mRNA levels at 10 uM after 6 hrs by qPCR analysis; assay type: cell-based; in short: as §2
[5] = Agonist activity at LXR in human HepG2 cells assessed as upregulation of SCD1 mRNA levels at 10 uM after 6 hrs by qPCR analysis; assay type: cell-based; in short: as §1
[6] = Agonist activity at LXR in human HepG2 cells assessed as upregulation of FASN mRNA levels at 10 uM after 6 hrs by qPCR analysis; assay type: cell-based; in short: as §1
[7] = target: T2, Peroxisome proliferator-activated receptor gamma (Homo sapiens) (UniProt P37231); assay: Activation of GAL4 fused human PPARgamma expressed in HEK293 cells at 10 uM after 24 hrs by luciferase reporter gene assay
T2 sequence (whole entry): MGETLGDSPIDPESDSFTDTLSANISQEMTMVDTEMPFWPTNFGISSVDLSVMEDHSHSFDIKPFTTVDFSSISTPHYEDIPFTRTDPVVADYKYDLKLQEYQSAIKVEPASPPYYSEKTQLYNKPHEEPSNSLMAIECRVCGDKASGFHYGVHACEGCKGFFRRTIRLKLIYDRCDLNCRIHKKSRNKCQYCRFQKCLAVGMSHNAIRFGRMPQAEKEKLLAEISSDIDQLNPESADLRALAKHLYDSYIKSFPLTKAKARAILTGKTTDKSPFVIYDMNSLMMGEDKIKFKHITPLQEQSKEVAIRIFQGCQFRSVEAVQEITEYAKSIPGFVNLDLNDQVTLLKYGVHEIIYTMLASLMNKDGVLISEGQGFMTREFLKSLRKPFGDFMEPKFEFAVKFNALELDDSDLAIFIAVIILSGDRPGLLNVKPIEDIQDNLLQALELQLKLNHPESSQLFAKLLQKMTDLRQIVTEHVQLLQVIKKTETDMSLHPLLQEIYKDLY

Homo sapiens [8] = organism: Homo sapiens; assay: Agonist activity at LXR in human U937 cells assessed as upregulation of ABCA1 mRNA levels at 10 uM after 6 hrs by qPCR analysis; assay type: cell-based; in short: as §2
[9] = target: T3, Oxysterols receptor LXR-beta (Homo sapiens) (UniProt P55055); assay: Activation of GAL4 fused human LXR beta expressed in HEK293 cells after 24 hrs by luciferase reporter gene assay relative to 22R-HC; assay type: cell-based; in short: as §3
T3 sequence (whole entry): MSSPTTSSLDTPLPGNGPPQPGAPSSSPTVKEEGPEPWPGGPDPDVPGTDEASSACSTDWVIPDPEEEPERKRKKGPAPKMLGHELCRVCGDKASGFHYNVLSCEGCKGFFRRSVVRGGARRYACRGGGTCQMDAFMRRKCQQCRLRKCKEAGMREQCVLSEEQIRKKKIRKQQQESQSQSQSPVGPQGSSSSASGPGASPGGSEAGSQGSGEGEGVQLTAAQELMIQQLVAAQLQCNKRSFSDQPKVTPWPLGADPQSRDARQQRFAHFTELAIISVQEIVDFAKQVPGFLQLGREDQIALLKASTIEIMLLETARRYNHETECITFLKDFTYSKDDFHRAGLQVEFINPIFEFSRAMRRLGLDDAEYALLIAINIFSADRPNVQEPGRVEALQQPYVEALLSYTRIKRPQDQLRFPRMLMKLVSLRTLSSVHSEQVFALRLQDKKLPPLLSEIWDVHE

[10] = Agonist activity at LXR in human U937 cells assessed as upregulation of SREBP1c mRNA levels at 10 uM after 6 hrs by qPCR analysis; assay type: cell-based; in short: as §2
Homo sapiens [11] = organism: Homo sapiens; assay: Agonist activity at LXR in human U937 cells assessed as downregulation of LPS-induced TNFalpha mRNA expression at 10 uM after 6 hrs by qPCR analysis; assay type: cell-based
In short: (§4)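 PMA-differentiated U937 cells (10 ng/ml PMA, 72 h) were given LPS 100 ng/ml together with compound (10 μM) for 6 h. CCL2 and TNFα mRNA were measured by qPCR after TRIZOL RNA extraction and reverse transcription. Three biological samples per group, mean ± SD.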

Homo sapiens [12] = organism: Homo sapiens; assay: Agonist activity at LXR in human U937 cells assessed as downregulation of LPS-induced CCL2 mRNA expression at 10 uM after 6 hrs by qPCR analysis; assay type: cell-based; in short: as §4
[13] = target: T4, Oxysterols receptor LXR-beta (Homo sapiens, UniProt P55055); assay: Activation of GAL4 fused human LXR beta expressed in HEK293 cells after 24 hrs by luciferase reporter gene assay; assay type: cell-based
T4 sequence (P55055 whole entry): T3 sequence (whole entry)
In short: (§5)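 HEK293 cells (4x10⁴/well), grown in DMEM with 10% FBS at 37 °C under 5% CO₂, transiently co-transfected with pMH100X4-TK-luc, Renilla and the Gal4-LXR-α or Gal4-LXR-β plasmid. Dosing began 6 h after transfection and lasted 24 h, at 32, 16, 8, 4, 2 and 1 μM. Dual luciferase read-out. EC50 came from dose-response curves, averaged over three to five independent experiments, ± SD.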

[14] = target: T5, Oxysterols receptor LXR-alpha (Homo sapiens, UniProt Q13133); assay: Activation of GAL4 fused human LXR alpha expressed in HEK293 cells after 24 hrs by luciferase reporter gene assay; assay type: cell-based; in short: as §5
T5 sequence (Q13133 whole entry): T1 sequence (whole entry)

Efficacy [9] [%] | Structure (SMILES) | Activity [1] | Activity [2] | Efficacy [3] [%] | Activity (HEK293) | Activity [4] | Activity [5] | Activity [6] | Activity [7] | Activity (Homo sapiens [8]) | Activity [10] | fold induction at 10 µM [2] | Activity (Homo sapiens [11]) | Activity (Homo sapiens [12]) | EC50 [13] | EC50 [14]
36.3 | CC[C@@H](C(C)C)[C@@H]1O[C@H]1[C@@H](C)[C@H]1CC[C@H]2[C@@H]3CC=C4C[C@@H](O)CC[C@]4(C)[C@H]3CC[C@]12C | Not Active | Not Active | 56.8 | inactive | Not Active | Not Active | Not Active | inactive | Active | Not Active | – | – | – | – | –
46.4 | CC[C@H](C(=O)C[C@@H](C)[C@H]1CC[C@H]2[C@@H]3CC=C4C[C@@H](O)CC[C@]4(C)[C@H]3CC[C@]12C)C(C)C | Not Active | – | 12.4 | inactive | Not Active | Not Active | Not Active | inactive | Active | Not Active | < 2 | Active | – | – | –
– | O=S(=O)(c1ccccc1)N(CC(F)(F)F)c1ccc(C(O)(C(F)(F)F)C(F)(F)F)cc1 [T091317] | Not Active | Not Active | – | – | Not Active | Not Active | Not Active | – | Active | Active | – | – | Active | – | –
– | CC[C@@H](C(C)C)[C@H](O)C[C@@H](C)[C@H]1CC[C@H]2[C@@H]3CC=C4C[C@@H](O)CC[C@]4(C)[C@H]3CC[C@]12C | Not Active | Not Active | – | inactive | Not Active | Not Active | Not Active | inactive | Active | Not Active | – | Active | Active | – | –
– | CC(C)[C@@H](C)CC(=O)[C@@H](C)[C@H]1CC[C@H]2C3=CC=C4C[C@@H](O)CC[C@]4(C)[C@H]3CC[C@]12C | Not Active | Not Active | 70.2 | inactive | Not Active | Not Active | Not Active | inactive | Active | Not Active | – | – | – | Not Active | –
142 | CC[C@@H](C(C)C)[C@H]1O[C@@H]1[C@@H](C)[C@H]1CC[C@H]2[C@@H]3CC=C4C[C@@H](O)CC[C@]4(C)[C@H]3CC[C@]12C | Active | Not Active | 489 | inactive | Not Active | Not Active | Not Active | inactive | Active | Not Active | – | Active | – | – | –
– | CC(C)[C@@H](C)[C@H](O)C[C@@H](C)[C@H]1CC[C@H]2C3=CC=C4C[C@@H](O)CC[C@]4(C)[C@H]3CC[C@]12C | Not Active | Not Active | 63.9 | inactive | Not Active | Not Active | Not Active | inactive | Active | Not Active | – | – | – | Not Active | –
– | CC[C@H](CC(=O)[C@@H](C)[C@H]1CC[C@H]2[C@@H]3CC=C4C[C@@H](O)CC[C@]4(C)[C@H]3CC[C@]12C)C(C)C | – | – | – | – | – | – | – | – | – | – | – | – | – | Not Active | Not Active
– | CC(C)[C@@H](C)C(=O)C[C@@H](C)[C@H]1CC[C@H]2C3=CC=C4C[C@@H](O)CC[C@]4(C)[C@H]3CC[C@]12C | Not Active | Not Active | 151 | inactive | Not Active | Not Active | Not Active | inactive | Active | Not Active | – | – | – | Not Active | –

Structure (SMILES) | Efficacy [9] [%] | Activity [1] | Activity [2] | Efficacy [3] [%] | Activity (HEK293) | Activity [4] | Activity [5] | Activity [6] | Activity [7] | Activity (Homo sapiens [8]) | Activity [10] | fold induction at 10 µM [2] | Activity (Homo sapiens [11]) | Activity (Homo sapiens [12]) | EC50 [13] | EC50 [14]
CC(C)[C@@H](C)[C@@H]1O[C@H]1[C@@H](C)[C@H]1CC[C@H]2C3=CC=C4C[C@@H](O)CC[C@]4(C)[C@H]3CC[C@]12C | 48.5 | Active | – | 51.7 | inactive | Not Active | Not Active | Not Active | inactive | Active | Not Active | < 2 | – | Active | – | –
